According to ChEMBL document CHEMBL1134345, “Coumarin and chromen-4-one analogues as tautomerase inhibitors of macrophage migration inhibitory factor: discovery and X-ray crystallography” (J Med Chem, 2001):

Target: T1, Macrophage migration inhibitory factor (Homo sapiens, UniProt P14174)
T1 sequence (P14174 whole entry): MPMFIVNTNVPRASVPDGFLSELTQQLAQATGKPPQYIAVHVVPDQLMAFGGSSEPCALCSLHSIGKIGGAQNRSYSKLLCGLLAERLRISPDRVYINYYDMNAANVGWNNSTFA
Test: Binding activity towards the active site of macrophage migration inhibitory factor (MIF)

| Kd | Compound |
| --- | --- |
| 2500 µM | CCCCCCSC[C@H](NC(=O)CC[C@H](N)C(=O)O)C(=O)NCC(=O)O |

Target: T1, Macrophage migration inhibitory factor
Test: Inhibitory activity against tautomerase macrophage migration inhibitory factor (MIF)
In short: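 Recombinant human MIF at 4 ug/mL final, in sodium phosphate buffer pH 6.0. Inhibitors were added in DMSO (1% v/v final). The reaction was started with freshly made D-dopachrome (D-DOPA oxidized with periodate, 1:2) at 0.25–0.5 mM. The A475 decrease was followed for 10 min. Initial rates were corrected for the uncatalyzed rate without MIF. Ki came from three-dimensional nonlinear regression.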

| Ki | IC50 | Compound |
| --- | --- | --- |
| 2.6 µM | – | O=C(O)/C=C/c1ccc(O)cc1F |
| 1.6 µM | – | O=C(COC(=O)c1cc2ccccc2oc1=O)c1ccccc1 |
| 1.5 µM | – | O=c1oc2cc(O)ccc2cc1-c1nc(-c2ccc3c(c2)OCO3)cs1 |
| 6.2 µM | – | CN(C)c1ccc(/C=C2\C(=O)Oc3ccccc3C2=O)cc1 |
| 4.3 µM | – | CC(=O)c1cc2ccc(O)cc2oc1=O |
| 0.28 µM | – | O=c1oc2ccccc2cc1-c1csc(-c2cc3ccc(O)cc3oc2=O)n1 |
| 5.8 µM | – | CCOC(=O)CC(=O)c1cc2ccc(O)cc2oc1=O |
| 0.47 µM | – | O=c1oc2cc(O)ccc2cc1-c1ccccc1 |
| – | 3300 µM | CCCCCCSC[C@H](NC(=O)CC[C@H](N)C(=O)O)C(=O)NCC(=O)O |
| 2.1 µM | – | Cc1nc(-c2cc3ccc(O)cc3oc2=O)cs1 |
| 3.1 µM | – | Cc1csc(-c2cc3ccc(O)cc3oc2=O)n1 |
| 0.55 µM | – | NC(=S)c1cc2ccc(O)cc2oc1=O |
| – | 17.4 µM | CCCCCCS [HEXANETHIOL] |

| Compound | Ki | IC50 |
| --- | --- | --- |
| N#Cc1cc2ccc(O)cc2oc1=O | 2.9 µM | – |
